Assay [1] in a line: S. cerevisiae growth inhibition in permissive medium (OD615), pilot counter-assay for S. cerevisiae lifespan shortening project, permissive growth control (AID 705;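 active means growth inhibition above 25% in both replicates, a cutoff set 3 SD above the mean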). The settings on record: OD615, 24 h, at 10 µM, active compounds read high. Put shortly:
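System: engineered DeaD yeast; Medium: permissive raffinose/galactose medium; Compound dosing: 10 µM single dose, 0.25% DMSO; Incubation: 4 h cell pre-growth, 24 h exposure at 30 °C; Technique: OD at 615 nm; Evaluation: growth inhibition from lowered OD615 after 24 h.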

The nature of assay [2]: S. cerevisiae growth inhibition in restrictive medium, OD615, pilot screen, restrictive growth control, yeast lifespan reduction project (AID 706;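 active means growth inhibition above a set limit, 3 SD over mean compound inhibition, in both replicates, cut at about 43% in these data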;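 further: modified DeaD lifespan yeast strain shifted to restrictive glucose medium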). The settings on record: OD615, 48 h, at 10 µM, active compounds read high. Put shortly:
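Material: modified S. cerevisiae; buffer or medium: CSMM-D glucose medium; doses: one concentration, 10 µM final, 0.25% DMSO; incubation: 48 h compound exposure at 30 °C; detection: optical density at 615 nm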

Assay [3] can be described thus: doxorubicin toxicity protection in MRP-1 cells – H69AR cells, CellTiter-Glo, duplicate, MRP-1 activator project, pilot screen (AID 807;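 active means viability increase at or above a cutoff of the median across tested compounds plus 3 SD, cut at about 8.5% in these data, passing the limit was not always enough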;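 further: compound pretreatment 18-22 h then 72 h combined with doxorubicin; 0% = doxorubicin alone and 100% = vehicle without doxorubicin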). The settings on record: H69AR viability with doxorubicin, CellTiter-Glo luminescence; at 10 µM; active compounds read high.
The nature of assay [4]: viability of HCT116 without oncogenic beta-catenin – human colon tumor cells, pilot screen (AID 823;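 active means cell viability at or below a set limit in both duplicate runs, the limit being the all-compound median minus 4 SD, cut at about 23% in these data, passing the limit was not always enough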;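 further: 0% = wells killed by 20 µM Hyamine and 100% = untreated DMSO cell wells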). The settings on record: HCT116 beta-catenin knockout viability, CellTiter-Glo, 60 h; at 10 µM; active compounds read low.
Assay [5] is described as follows: viability of PTEN-null HCT116 cells – cell-based, HCT116 clonal line, CellTiter-Glo, pilot screen (AID 824;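 active means viability at or below 27.92% in each of two runs, the all-compound median minus 4 SD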;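 further: 0% = 20 µM Hyamine control and 100% = vehicle cell control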). The settings on record: HCT116 PTEN-deleted viability, 60 h, at 10 µM, active compounds read low.
The nature of assay [6]: RAM pathway blockade in budding yeast – dse1pr::URA3 reporter, 5-FOA selection, pilot screen (AID 869;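 active means inhibition over a set limit, the all-compound mean plus 3 SD, in both replicate runs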;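 further: 0% = DMSO wells with no growth and 100% = 10 µM 1-NA-PP1 with full growth; RAM network block rescues cells from 5-FOA so hits raise OD615 growth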). The settings on record: S. cerevisiae dse1pr::URA3 5-FOA growth, OD615, 2 d; at 10 µM; active compounds read high; strain carries analog-sensitive mutant Cbk1 kinase.
A short description of assay [7]: RAM signaling pathway blockade in yeast – S. cerevisiae, Pdr1DBD-CYC8 efflux-inhibited sensitized strain, primary screen (AID 1298).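 Further: 0% = DMSO untreated cells without growth and 100% = 10 µM 1-NA-PP1 full growth; higher means more yeast growth rescued from 5-FOA killing.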 The settings on record: S. cerevisiae cbk1-as DSE1-URA3 strain, 5-FOA growth OD615, 2 d; at 50 µM; active compounds read high.

Unmarked numbers belong to inactive results. Results filed as inconclusive are left out. Activity calls are given as the source filed them.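 How the source made its calls, unless noted: active means RAM network inhibition above 8.4% in each of two replicates, 3 SD over the compound average; inconclusive means above 8.4% inhibition in only one replicate; inactive means 8.4% inhibition or less in each replicate.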

The record followed here is PubChem BioAssay.

On to `Cn1c(SCc2c(F)cccc2Cl)nnc1-c1cnccn1`, for which the results for the growth inhibition in assay [1] and in assay [2] were 3.5% and 9.8%, respectively. In addition, the viability increase in assay [3] was -0.67%. The viability in assay [4] is 96.5%; in assay [5], 93.8%. Further, in assay [6], the inhibition was 1.94%. Also, the RAM network inhibition in assay [7] is 5.07%.
As for `O=C(Nc1nc2ccccc2n1CCOc1ccc(Cl)cc1)c1ccco1`, the growth inhibition in assay [1] was 0.61%; in assay [2], -2.21%. Besides, the viability increase in assay [3] is -3.5%. Moreover, the viability is 11.8% (active) in assay [4] and 16.8% (active) in assay [5]. Also, in assay [6], the inhibition is 0.745%. The RAM network inhibition in assay [7] was 4.7%.
Regarding `CCN1CCN(CC(=O)Nc2cccc(C)c2C)C(=O)C1=O`, the growth inhibition in assay [1] is -3.54%; in assay [2], -7.93%. In assay [3], the viability increase was -0.73%. Also, the viability was 99% in assay [4] and 90.9% in assay [5]. Further, in assay [6], the inhibition is 2.46%. In addition, the RAM network inhibition in assay [7] was 2.6%.
Consider `CC1(C)Nc2ccccc2N(CCC(=O)N2CCOCC2)C1=O`, for which the growth inhibition in assay [1] was -13.2%; in assay [2], 0.485%. Also, in assay [3], the viability increase was -0.6%. In addition, the viability in assay [4] is 92.9%; in assay [5] it was 96.4%. For the same compound, the inhibition in assay [6] was 0.905%. Moreover, in assay [7], the RAM network inhibition is 2.81%.
As for `O=C(Cn1cc2c(n1)CCCC2)NCCCN1CCN(Cc2ccccc2)CC1`, the growth inhibition was -1.54% in assay [1] and -1.17% in assay [2]. In addition, the viability increase in assay [3] was -2.71%. For the same compound, the viability was 91.5% in assay [4] and 93.2% in assay [5]. In addition, in assay [6], the inhibition was 0.61%. Further, in assay [7], the RAM network inhibition was -0.1%.
`CN(C)S(=O)(=O)c1ccc2c(c1)c(=O)c(C(=O)N1CCOCC1)cn2C`: the growth inhibition in assay [1] was -8.25%; in assay [2], 2.44%. Also, the viability increase in assay [3] is 0.13%. For the same compound, the viability in assay [4] was 103%; in assay [5], 89.4%. Further, the inhibition in assay [6] was 1.79%. The RAM network inhibition in assay [7] was -0.67%.
As to `CC(=O)Nc1ccc(S(=O)(=O)N2CCSCC2)cc1`, the growth inhibition in assay [1] was -14.7%; in assay [2], -27.7%. The viability increase in assay [3] was -2.25%. In addition, the viability in assay [4] is 98.6%; in assay [5], 98.5%. Further, in assay [6], the inhibition is 1.88%. Besides, the RAM network inhibition in assay [7] was 3.21%.
As to `Cn1nc(-c2ccc(Cl)cc2)c2cc(C(=O)NCCCN3CCCC3)sc21`, the growth inhibition in assay [1] is -5.71%; in assay [2], 4.49%. Moreover, in assay [3], the viability increase is -8.31%. Further, the viability is 2.27% (active) in assay [4] and 1.95% (active) in assay [5]. In addition, the inhibition in assay [6] is 1.23%. For the same compound, in assay [7], the RAM network inhibition is 0.73%.
Take `COc1ccc(NC(=O)c2ccc3c(c2)n(C)c(=O)n3C)cc1`: the growth inhibition is -9.67% in assay [1] and -7.33% in assay [2]. The viability increase in assay [3] was -5.39%. For the same compound, the viability in assay [4] and in assay [5] was 55.7% each time. Also, the inhibition in assay [6] is 1.06%. Further, the RAM network inhibition in assay [7] is 4.75%.
On to `CCOC(=O)/C=C/S(=O)(=O)c1ccc(NC(C)=O)cc1`, for which the growth inhibition was -24.4% in assay [1] and -13.2% in assay [2]. Moreover, the viability increase in assay [3] is -7.51%. Moreover, the viability in assay [4] was 82.4%; in assay [5], 93.5%. The inhibition in assay [6] is 0.03%. Also, in assay [7], the RAM network inhibition is 5.29%.
With `Cn1c(Cn2c(=O)sc3ccccc32)nnc1SCC(=O)Nc1cccc(F)c1`, the growth inhibition was -12% in assay [1] and -5.46% in assay [2]. Further, in assay [3], the viability increase is -2.58%. Further, the viability in assay [4] was 97.3%; in assay [5], 93.4%. Moreover, in assay [6], the inhibition was 1.9%. Also, the RAM network inhibition in assay [7] was 1.86%.
Take `COc1ccccc1N1CCN(C(=O)CCCCn2c(=O)[nH]c3ccsc3c2=O)CC1`: the growth inhibition in assay [1] is -4.33%; in assay [2] it was 7.52%. In assay [3], the viability increase is -2.84%. The viability is 94% in assay [4] and 88.5% in assay [5]. Further, the inhibition in assay [6] is 2.13%. Also, in assay [7], the RAM network inhibition is 5.16%.
Take `CCCCN(C)c1nc(-c2ccco2)c2c(c1C#N)CC(C)(C)OC2`: the growth inhibition is -9.48% in assay [1] and 0.09% in assay [2]. Moreover, in assay [3], the viability increase is -4.56%. Further, the figures for the viability in assay [4] and in assay [5] were 96.3% and 98.3%, respectively. In addition, in assay [6], the inhibition is 1.63%. Besides, the RAM network inhibition in assay [7] is -0.79%.
Consider `COc1ccccc1CNC(=O)c1nnc(Cc2ccc(Cl)cc2)o1`, for which the growth inhibition in assay [1] is -9.86%; in assay [2], 15.4%. Further, the viability increase in assay [3] is 2.29%. Also, the viability in assay [4] is 103%; in assay [5] it was 99.8%. The inhibition in assay [6] is 1.81%. For the same compound, in assay [7], the RAM network inhibition was 1.15%.
`CCOC(=O)N1CCC(N2CC34C=CC(O3)C(C(=O)Nc3ccc(C(C)C)cc3)C4C2=O)CC1` (stereo unspecified): the growth inhibition in assay [1] is 2.48%; in assay [2], -7.2%. Also, in assay [3], the viability increase is 3.15%. Besides, the viability in assay [4] is 102%; in assay [5] it was 99.6%. Also, the inhibition in assay [6] was 0.27%. In assay [7], the RAM network inhibition was -0.37%.
In the case of `O=C(Nc1nccs1)c1cc(S(=O)(=O)N2CCOCC2)ccc1Cl`, the growth inhibition was -0.79% in assay [1] and -2.65% in assay [2]. In addition, the viability increase in assay [3] is -3.96%. The viability in assay [4] was 97.8%; in assay [5], 91%. Further, the inhibition in assay [6] was 1.35%. In assay [7], the RAM network inhibition was 4.18%.
For `O=c1[nH]c2c(s1)C=Nc1ccccc1N2`, the growth inhibition in assay [1] is -5.34%; in assay [2] it was 3.4%. Moreover, the viability increase in assay [3] was -2.29%. In addition, the viability is 89.9% in assay [4] and 91.6% in assay [5]. Moreover, in assay [6], the inhibition is 1.6%. In addition, the RAM network inhibition in assay [7] was 0.32%.
Consider `CCOc1cc(C(=O)Nc2nnc(C)s2)cc(OCC)c1OCC`, for which the growth inhibition in assay [1] was -0.31%; in assay [2], 0.555%. Besides, the viability increase in assay [3] is -4.22%. Besides, the viability in assay [4] is 108%; in assay [5], 97.7%. In addition, the inhibition in assay [6] is 0.43%. In assay [7], the RAM network inhibition is 0.63%.
